ChEMBL document CHEMBL2069210, “D-ring modified novel isosteviol derivatives: design, synthesis and cytotoxic activity evaluation” (Bioorg Med Chem Lett, 2012)

Legend:
Assay type in all cases: functional, cell-based
[1] = Antiproliferative activity against human EC9706 cells after 72 hrs by MTT assay; conditions: EC9706, 72 h
Method in brief: (§1)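 Seeded at 5 × 10^3 cells/well and left 24 h. Medium then replaced with fresh medium holding compound over a range of concentrations, and cells incubated a further 72 h. 0.5 mg/mL MTT in PBS added for 4 h, formazan dissolved in DMSO, absorbance read at 562 nm. IC50 derived from percent inhibition across concentrations.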

HCT-116 = assay: Antiproliferative activity against human HCT116 cells after 72 hrs by MTT assay; conditions: HCT-116, 72 h; method in brief: as §1
PC-3 = assay: Antiproliferative activity against human PC3 cells after 72 hrs by MTT assay; conditions: PC-3, 72 h; method in brief: as §1
[2] = Antiproliferative activity against human ECA109 cells after 72 hrs by MTT assay; conditions: ECa-109, 72 h; method in brief: as §1

In the case of `CCOC(=O)[C@]1(C)CCC[C@@]2(C)[C@@H]3CC[C@@]4(C)C[C@]3(CC[C@@H]21)C(=O)OC4=O`, the IC50 [1] is reported as > 100 µM, the IC50 (HCT-116) is reported as > 100 µM and the IC50 (PC-3) is reported as > 100 µM. For the same compound, the IC50 [2] was > 100 µM.

For `CCOC(=O)[C@]1(C)CCC[C@@]2(C)[C@@H]3CC[C@@]4(C)C[C@]3(CC[C@@H]21)[C@@H](O)[C@H]4NC(=O)[C@@H]1CCCN1`, the IC50 [1] was 60.7 µM, the IC50 (HCT-116) was > 100 µM and the IC50 (PC-3) was > 100 µM. It also gave an IC50 [2] of 69.5 µM.

For `CCOC(=O)[C@]1(C)CCC[C@@]2(C)[C@@H]3CC[C@@]4(C)C[C@]3(CC[C@@H]21)[C@H](CNC(C)=O)[C@H]4OC(C)=O`, the IC50 [1] was > 100 µM, the IC50 (HCT-116) was > 100 µM and the IC50 (PC-3) was > 100 µM. The IC50 [2] was > 100 µM.

In the case of `CCOC(=O)[C@]1(C)CCC[C@@]2(C)[C@@H]3CC[C@](C)(C#N)C[C@@]3(C=O)CC[C@@H]21`, the IC50 [1] is reported as > 100 µM, the IC50 (HCT-116) is reported as > 100 µM and the IC50 (PC-3) is reported as > 100 µM. The IC50 [2] was > 100 µM.

For `CCOC(=O)[C@]1(C)CCC[C@@]2(C)[C@@H]3CC[C@@]4(C)C[C@]3(CC[C@@H]21)[C@H](C=O)[C@H]4N1CCCC1`, the IC50 [1] was > 100 µM, the IC50 (HCT-116) was > 100 µM and the IC50 (PC-3) was > 100 µM. For the same compound, the IC50 [2] was 30.3 µM.

For `CCOC(=O)[C@]1(C)CCC[C@@]2(C)[C@@H]3CC[C@@]4(C)C[C@]3(CC[C@@H]21)C(Br)C4=O` (some centres not stated), the IC50 [1] was > 100 µM, the IC50 (HCT-116) was > 100 µM and the IC50 (PC-3) was > 100 µM. For the same compound, the IC50 [2] was > 100 µM.

In the case of `CCOC(=O)[C@]1(C)CCC[C@@]2(C)[C@@H]3CC[C@@]4(C)C[C@]3(CC[C@@H]21)[C@H](C=O)[C@H]4O`, the IC50 [1] is reported as 24.4 µM, the IC50 (HCT-116) is reported as > 100 µM and the IC50 (PC-3) is reported as > 100 µM. For the same compound, the IC50 [2] was 26.5 µM.

In the case of `CCOC(=O)[C@]1(C)CCC[C@@]2(C)[C@@H]3CC[C@@]4(C)C[C@]3(CC[C@@H]21)C(=O)[C@H]4NC(=S)Nc1cc(C(F)(F)F)cc(C(F)(F)F)c1`, the IC50 [1] is reported as > 100 µM, the IC50 (HCT-116) is reported as > 100 µM and the IC50 (PC-3) is reported as > 100 µM. The IC50 [2] was > 100 µM.

For `CCOC(=O)[C@]1(C)CCC[C@@]2(C)[C@@H]3CC[C@@]4(C)C[C@]3(CC[C@@H]21)[C@@H](O)[C@H]4NC(=S)Nc1ccccc1`, the IC50 [1] was > 100 µM, the IC50 (HCT-116) was > 100 µM and the IC50 (PC-3) was > 100 µM. It also gave an IC50 [2] of 72.3 µM.

With `C[C@]12CC[C@H]3[C@]4(C)CCC[C@@](C)(CO)[C@H]4CC[C@@]3(C1)[C@@H](O)/C2=N\O` the IC50 [1] was > 100 µM, the IC50 (HCT-116) was > 100 µM and the IC50 (PC-3) was > 100 µM. The IC50 [2] was > 100 µM.

In the case of `CCOC(=O)[C@]1(C)CCC[C@@]2(C)[C@@H]3CC[C@@]4(C)C[C@]3(CC[C@@H]21)[C@H](CO)[C@H]4O`, the IC50 [1] is reported as 91.6 µM, the IC50 (HCT-116) is reported as > 100 µM and the IC50 (PC-3) is reported as > 100 µM. For the same compound, the IC50 [2] was 43.3 µM.

For `CCOC(=O)[C@]1(C)CCC[C@@]2(C)[C@@H]3CC[C@@]4(C)C[C@]3(CC[C@@H]21)C(=O)[C@H]4N`, the IC50 [1] was 97.2 µM, the IC50 (HCT-116) was > 100 µM and the IC50 (PC-3) was > 100 µM. The IC50 [2] was > 100 µM.

With `CCOC(=O)[C@]1(C)CCC[C@@]2(C)[C@@H]3CC[C@@]4(C)C[C@]3(CC[C@@H]21)CC4=O` the IC50 [1] was > 100 µM, the IC50 (HCT-116) was > 100 µM and the IC50 (PC-3) was > 100 µM. The IC50 [2] was > 100 µM.

With `CCOC(=O)[C@]1(C)CCC[C@@]2(C)[C@@H]3CC[C@@]4(C)C[C@]3(CC[C@@H]21)[C@@H](O)[C@H]4NC(=S)Nc1cccc2ccccc12` the IC50 [1] was > 100 µM, the IC50 (HCT-116) was > 100 µM and the IC50 (PC-3) was > 100 µM. The IC50 [2] was 90.9 µM.

For `CCOC(=O)[C@]1(C)CCC[C@@]2(C)[C@@H]3CC[C@@]4(C)C[C@]3(CC[C@@H]21)[C@H](CNC(C)=O)[C@H]4O`, the IC50 [1] was 21.2 µM, the IC50 (HCT-116) was > 100 µM and the IC50 (PC-3) was > 100 µM. It also gave an IC50 [2] of 13.3 µM.

For `CCOC(=O)[C@]1(C)CCC[C@@]2(C)[C@@H]3CC[C@@]4(C)C[C@]3(CC[C@@H]21)C(=O)[C@H]4O`, the IC50 [1] was > 100 µM, the IC50 (HCT-116) was > 100 µM and the IC50 (PC-3) was > 100 µM. For the same compound, the IC50 [2] was > 100 µM.

For `CCOC(=O)[C@]1(C)CCC[C@@]2(C)[C@@H]3CC[C@](C)(C(=O)O)C[C@@]3(C(=O)O)CC[C@@H]21`, the IC50 [1] was > 100 µM, the IC50 (HCT-116) was > 100 µM and the IC50 (PC-3) was > 100 µM. The IC50 [2] was > 100 µM.

For `CCOC(=O)[C@]1(C)CCC[C@@]2(C)[C@@H]3CC[C@@]4(C)C[C@]3(CC[C@@H]21)[C@@H](O)/C4=N\O`, the IC50 [1] was > 100 µM, the IC50 (HCT-116) was > 100 µM and the IC50 (PC-3) was > 100 µM. For the same compound, the IC50 [2] was > 100 µM.

For `CCOC(=O)[C@]1(C)CCC[C@@]2(C)[C@@H]3CC[C@@]4(C)C[C@]3(CC[C@@H]21)[C@@H](O)[C@H]4N`, the IC50 [1] was 19.3 µM, the IC50 (HCT-116) was 20.1 µM and the IC50 (PC-3) was 25.4 µM. For the same compound, the IC50 [2] was 41.3 µM.

In the case of `CCOC(=O)[C@]1(C)CCC[C@@]2(C)[C@@H]3CC[C@@]4(C)C[C@]3(CC[C@@H]21)C(=O)C4=O`, the IC50 [1] is reported as > 100 µM, the IC50 (HCT-116) is reported as > 100 µM and the IC50 (PC-3) is reported as > 100 µM. The IC50 [2] was > 100 µM.

For `CCOC(=O)[C@]1(C)CCC[C@@]2(C)[C@@H]3CC[C@](C)(C#N)C[C@@]3(C(=O)O)CC[C@@H]21`, the IC50 [1] was > 100 µM, the IC50 (HCT-116) was > 100 µM and the IC50 (PC-3) was > 100 µM. For the same compound, the IC50 [2] was > 100 µM.

For `CCOC(=O)[C@]1(C)CCC[C@@]2(C)[C@@H]3CC[C@@]4(C)C[C@]3(CC[C@@H]21)[C@@H](O)[C@H]4O`, the IC50 [1] was 52.1 µM, the IC50 (HCT-116) was > 100 µM and the IC50 (PC-3) was 87.6 µM. It also gave an IC50 [2] of 90.3 µM.

With `CCOC(=O)[C@]1(C)CCC[C@@]2(C)[C@@H]3CC[C@@]4(C)C[C@]3(CC[C@@H]21)C(=O)[C@H]4NC(=O)[C@@H]1CCCN1` the IC50 [1] was > 100 µM, the IC50 (HCT-116) was > 100 µM and the IC50 (PC-3) was > 100 µM. For the same compound, the IC50 [2] was > 100 µM.

In the case of `C[C@@]12CC[C@@H]3[C@@](CC[C@H]4[C@@]3(C)CCC[C@@]4(C)C(=O)O)(CC1=O)C2` [ISOSTEVIOL], the IC50 [1] is reported as > 100 µM, the IC50 (HCT-116) is reported as > 100 µM and the IC50 (PC-3) is reported as > 100 µM. The IC50 [2] was > 100 µM.

With `CCOC(=O)[C@]1(C)CCC[C@@]2(C)[C@@H]3CC[C@]4(C)C=C(C=O)[C@@]3(CC[C@@H]21)C4` the IC50 [1] was > 100 µM, the IC50 (HCT-116) was > 100 µM and the IC50 (PC-3) was 40.3 µM. The IC50 [2] was > 100 µM.

In the case of `CCOC(=O)[C@]1(C)CCC[C@@]2(C)[C@@H]3CC[C@@]4(C)C[C@]3(CC[C@@H]21)C(=O)/C4=N\O`, the IC50 [1] is reported as > 100 µM, the IC50 (HCT-116) is reported as > 100 µM and the IC50 (PC-3) is reported as > 100 µM. For the same compound, the IC50 [2] was > 100 µM.

Compound `CCOC(=O)[C@]1(C)CCC[C@@]2(C)[C@@H]3CC[C@@]4(C)C[C@]3(CC[C@@H]21)[C@@H](O)[C@H]4NC(=S)Nc1cc(C(F)(F)F)cc(C(F)(F)F)c1` has an IC50 [1] of 24.1 µM, an IC50 (HCT-116) of 14.3 µM and an IC50 (PC-3) of 20.6 µM. For the same compound, the IC50 [2] was 45.8 µM.

With `CCOC(=O)[C@]1(C)CCC[C@@]2(C)[C@@H]3CC[C@@]4(C)C[C@]3(CC[C@@H]21)[C@H](/C=N/O)[C@H]4O` the IC50 [1] was 56.6 µM, the IC50 (HCT-116) was > 100 µM and the IC50 (PC-3) was > 100 µM. It also gave an IC50 [2] of 17.9 µM.

With `CCOC(=O)[C@]1(C)CCC[C@@]2(C)[C@@H]3CC[C@@]4(C)C[C@]3(CC[C@@H]21)C(=O)[C@H]4NC(=S)Nc1ccccc1` the IC50 [1] was > 100 µM, the IC50 (HCT-116) was > 100 µM and the IC50 (PC-3) was > 100 µM. For the same compound, the IC50 [2] was > 100 µM.

In the case of `CCOC(=O)[C@]1(C)CCC[C@@]2(C)[C@@H]3CC[C@@]4(C)C[C@]3(CC[C@@H]21)C[C@H]4O`, the IC50 [1] is reported as > 100 µM, the IC50 (HCT-116) is reported as > 100 µM and the IC50 (PC-3) is reported as > 100 µM. For the same compound, the IC50 [2] was > 100 µM.

In the case of `CCOC(=O)[C@]1(C)CCC[C@@]2(C)[C@@H]3CC[C@@]4(C)C[C@]3(CC[C@@H]21)[C@@H](CN)[C@@H]4O`, the IC50 [1] is reported as 4.01 µM, the IC50 (HCT-116) is reported as 12.2 µM and the IC50 (PC-3) is reported as 15.3 µM. For the same compound, the IC50 [2] was 5.02 µM.

For `CCOC(=O)[C@]1(C)CCC[C@@]2(C)[C@@H]3CC[C@@]4(C)C[C@]3(CC[C@@H]21)C(=O)[C@H]4NC(=S)Nc1cccc2ccccc12`, the IC50 [1] was > 100 µM, the IC50 (HCT-116) was > 100 µM and the IC50 (PC-3) was > 100 µM. For the same compound, the IC50 [2] was > 100 µM.

For `CCOC(=O)[C@]1(C)CCC[C@@]2(C)[C@@H]3CC[C@](C)(C(N)=O)C[C@@]3(C(=O)O)CC[C@@H]21`, the IC50 [1] was > 100 µM, the IC50 (HCT-116) was > 100 µM and the IC50 (PC-3) was > 100 µM. For the same compound, the IC50 [2] was > 100 µM.
